Assay results reported in ChEMBL document CHEMBL4715736, “Identification of anticancer agents based on the thieno[2,3-b]pyridine and 1H-pyrazole molecular scaffolds” (2016).

How the values were obtained:
Type in all cases: functional
NCI-H226 = assay: Growth inhibition of human NCI-H226 cells assessed as cell growth at 100 uM incubated for 48 hrs by sulforhodamine B assay relative to control; conditions: read-out: Activity
NCI-H322M = assay: Growth inhibition of human NCI-H322M cells assessed as cell growth at 100 uM incubated for 48 hrs by sulforhodamine B assay relative to control; conditions: read-out: Activity
EKVX [1] = assay: Growth inhibition of human EKVX cells assessed as cell growth at 10 uM incubated for 48 hrs by sulforhodamine B assay relative to control; conditions: read-out: Activity
HL-60(TB) [2] = assay: Growth inhibition of human HL-60(TB) cells assessed as cell growth at 0.01 uM incubated for 48 hrs by sulforhodamine B assay relative to control; conditions: read-out: Activity
How it was run: (§1)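 Screened by the NCI Developmental Therapeutics Program on its panel of 60 human tumour cell lines. Compounds were first tested at a single 10 µM dose, and compounds active there went to dose-response curves. Growth is expressed relative to untreated control (100%). GI50 (50% of maximal proliferation inhibition) and TGI (total growth inhibition) were derived from the dose-response data.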

EKVX [3] = assay: Growth inhibition of human EKVX cells assessed as cell growth at 0.01 uM incubated for 48 hrs by sulforhodamine B assay relative to control; conditions: read-out: Activity
HL-60(TB) [4] = assay: Growth inhibition of human HL-60(TB) cells assessed as cell growth at 0.1 uM incubated for 48 hrs by sulforhodamine B assay relative to control; conditions: read-out: Activity; how it was run: as §1
EKVX [5] = assay: Growth inhibition of human EKVX cells assessed as cell growth at 0.1 uM incubated for 48 hrs by sulforhodamine B assay relative to control; conditions: read-out: Activity
HL-60(TB) [6] = assay: Growth inhibition of human HL-60(TB) cells assessed as cell growth at 1 uM incubated for 48 hrs by sulforhodamine B assay relative to control; conditions: read-out: Activity; how it was run: as §1
EKVX [7] = assay: Growth inhibition of human EKVX cells assessed as cell growth at 1 uM incubated for 48 hrs by sulforhodamine B assay relative to control; conditions: read-out: Activity
HL-60(TB) [8] = assay: Growth inhibition of human HL-60(TB) cells assessed as cell growth at 100 uM incubated for 48 hrs by sulforhodamine B assay relative to control; conditions: read-out: Activity; how it was run: as §1
EKVX [9] = assay: Growth inhibition of human EKVX cells assessed as cell growth at 100 uM incubated for 48 hrs by sulforhodamine B assay relative to control; conditions: read-out: Activity
HL-60(TB) [10] = assay: Growth inhibition of human HL-60(TB) cells incubated for 48 hrs by sulforhodamine B assay; how it was run: as §1
EKVX [11] = assay: Growth inhibition of human EKVX cells incubated for 48 hrs by sulforhodamine B assay

Nc1c(C(=O)Nc2ccccc2)sc2nc3c(cc12)CN(Cc1ccccc1)CC3
growth at 100 µM (NCI-H226): 19% | growth at 100 µM (NCI-H322M): 59%

COc1ccc(S(=O)(=O)n2ccc(-c3ccc4c(c3)CCC(C)(C)O4)n2)cc1
growth at 10 µM (EKVX [1]): 51.6%

Cc1cc(C)c(NC(=O)c2sc3nc4c(cc3c2N)CN(Cc2ccccc2)CC4)c(C)c1
growth at 100 µM (NCI-H226): 20% | growth at 100 µM (NCI-H322M): 39%

CN1CCc2nc3sc(C(N)=O)c(N)c3c(-c3cccs3)c2C1
growth at 0.01 µM (HL-60(TB) [2]): 110% | growth at 0.01 µM (EKVX [3]): 100% | growth at 0.1 µM (HL-60(TB) [4]): 104% | growth at 0.1 µM (EKVX [5]): 92% | growth at 1 µM (HL-60(TB) [6]): 95% | growth at 1 µM (EKVX [7]): 91% | growth at 10 µM (EKVX [1]): 17% | growth at 100 µM (HL-60(TB) [8]): -19% | growth at 100 µM (EKVX [9]): 5% | growth at 100 µM (NCI-H226): 14% | growth at 100 µM (NCI-H322M): -1% | GI50 (HL-60(TB) [10]): 2.5 µM | LC50 (HL-60(TB) [10]): > 100 µM | TGI (HL-60(TB) [10]): 6.97 µM | GI50 (EKVX [11]): 3.54 µM | TGI (EKVX [11]): > 100 µM | CC50 (EKVX [11]; read-out: LC50 (the source's name)): > 100 µM

COc1cccc(NC(=O)c2sc3nc4c(cc3c2N)CN(Cc2ccccc2)CC4)c1
growth at 100 µM (NCI-H226): -29% | growth at 100 µM (NCI-H322M): 18%

CCc1ccccc1NC(=O)c1sc2nc3c(cc2c1N)C(=O)CCC3
growth at 0.01 µM (HL-60(TB) [2]): 101% | growth at 0.1 µM (HL-60(TB) [4]): 87% | growth at 1 µM (HL-60(TB) [6]): 6% | growth at 100 µM (HL-60(TB) [8]): -5% | growth at 100 µM (NCI-H226): 18% | growth at 100 µM (NCI-H322M): 23% | GI50 (HL-60(TB) [10]): 0.304 µM | LC50 (HL-60(TB) [10]): > 100 µM | TGI (HL-60(TB) [10]): 42 µM

Cc1ccc(NC(=O)c2sc3nc4c(cc3c2N)C(=O)CCC4)cc1C
growth at 0.01 µM (HL-60(TB) [2]): 99% | growth at 0.1 µM (HL-60(TB) [4]): 105% | growth at 1 µM (HL-60(TB) [6]): 6% | growth at 100 µM (HL-60(TB) [8]): -33% | growth at 100 µM (NCI-H226): 36% | growth at 100 µM (NCI-H322M): 37% | GI50 (HL-60(TB) [10]): 0.36 µM | LC50 (HL-60(TB) [10]): > 100 µM | TGI (HL-60(TB) [10]): 1.72 µM

Cc1cccc(NC(=O)c2sc3nc4c(cc3c2N)C(=O)CCC4)c1
growth at 100 µM (NCI-H226): -15% | growth at 100 µM (NCI-H322M): -22%

CCc1cccc(C)c1NC(=O)c1sc2nc3c(cc2c1N)C(=O)CCC3
growth at 0.01 µM (HL-60(TB) [2]): 96% | growth at 0.1 µM (HL-60(TB) [4]): 96% | growth at 1 µM (HL-60(TB) [6]): 2% | growth at 100 µM (HL-60(TB) [8]): -52% | growth at 100 µM (NCI-H226): 8% | growth at 100 µM (NCI-H322M): 21% | GI50 (HL-60(TB) [10]): 0.319 µM | LC50 (HL-60(TB) [10]): ≥ 100 µM | TGI (HL-60(TB) [10]): ≥ 100 µM
